This is an account of results in PubChem BioAssay.

The structures appear in SMILES notation. Active and inactive are the calls of the source.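 The calls were made as follows, unless noted: active = fluorescence slope after compound addition differing from the mean of all tested samples at 99.7% confidence, mostly higher but some lower; inactive = the rest.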

Assay [1] can be described thus: inhibitors of TNFa-induced NFkB p65 translocation, primary screen, imaging, HUVEC, MLSMR starter and 10KST1 sets (AID 438;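 active = inhibition above 20% together with a positive visual image hit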;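 also: compound added about 3h40 before a 20 min TNFalpha stimulation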;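 as to inhibition: signal is the nuclear over cytoplasmic p65 intensity ratio per well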). Conditions: HUVEC TNFa-induced p65 nuclear translocation; cell count: measured here: nuclei count (cytotoxicity indicator), at 2.08 µM; inhibition: at 2 µM, stronger effect = higher value, 0% TNFa-plus-vehicle, 100% no-TNFa wells.
Assay [2] in a line: inhibitors of mutant huntingtin aggregation, primary screen, imaging, exon1htt(103Q)mCFP cells, high-content imaging (AID 483;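 active = visual image review flags a hit and inhibition of aggregation exceeds 20%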;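 also: compound exposure lasted 3 days before fixation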;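 as to nuclei count: percent of the per-plate median nuclei count of sample wells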). The conditions noted are these: exon1htt(103Q)mCFP cell line, aggregate imaging, at 2 µM; inhibition of aggregation: stronger effect = higher value; nuclei count: measured here: cell count, toxicity.
Assay [3] in a line: inhibitors of E-selectin induction by TNFa, primary screen, imaging, HUVEC, immunofluorescence, MLSMR starter and 10KST1 sets (AID 487;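 active = visually confirmed hit in the image check and inhibition above 20%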;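 as to inhibition: signal is fraction of cell area covered by stained E-selectin grains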;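 as to nuclei count: 100% = median nuclei count of all wells on the same plate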). Conditions: HUVEC TNFalpha-induced E-selectin immunofluorescence imaging, at 2 µM; inhibition: stronger effect = higher value; nuclei count: measured here: cell number, toxicity.
Assay [4] has as its target Voltage-gated potassium channel subunit beta-2 (Rattus norvegicus) (UniProt P62483). The assay is described as follows: KvBeta enzyme negative modulators, primary screen, biochemical, NADPH fluorescence (AID 622;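 active = fluorescence slope higher than the sample average by over 3 SD, cut at about -0.22 in these data, passing the limit was not always enough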;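 also: slope of raw intensity against log time taken from 70 to 1610 s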). Conditions: recombinant KvBeta, 4-cyanobenzaldehyde reduction, at 10 µM, stronger effect = higher value.
For assay [5] the target is unchanged. Put plainly: KvBeta positive modulators, primary screen, biochemical, NADPH fluorescence (AID 623;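 active = NADPH fluorescence slope more negative than the mean of all samples by about 3 SD, 99.7% confidence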;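 also: fluorescence intensity change per second fitted from 20 to 320 s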). The conditions noted are these: Recombinant KvBeta, NADPH fluorescence decrease slope, 10 min; at 10 µM; stronger effect = lower value.
The target of assay [6] is Muscarinic acetylcholine receptor M4 (Homo sapiens) (UniProt P08173). The assay is described as follows: compounds altering M4/GIRK thallium flux, either direction, primary screen, M4 allosteric agonist project, cell-based, HEK293 M4/GIRK, BTC-AM (AID 625).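 Also: thallium influx through GIRK channels coupled to M4 in HEK293 cells with BTC-AM dye.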 The conditions noted are these: at 10 µM, actives lie on both sides. The method, boiled down: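 System: HEK293 cells with M4 receptor and GIRK channels | Incubation: Cells overnight at 37 °C, BTC-AM loading 1 h, reads 2 min total | Technique: Kinetic BTC-AM fluorescence sampled at 1 Hz, 10 s pre-addition baseline | Measure: Post-addition slope, 15–24 s, of baseline-normalized fluorescence | Control set: Carbachol positive, DMSO negative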
Muscarinic acetylcholine receptor M4 (Homo sapiens), sequence (P08173 whole entry, looked up): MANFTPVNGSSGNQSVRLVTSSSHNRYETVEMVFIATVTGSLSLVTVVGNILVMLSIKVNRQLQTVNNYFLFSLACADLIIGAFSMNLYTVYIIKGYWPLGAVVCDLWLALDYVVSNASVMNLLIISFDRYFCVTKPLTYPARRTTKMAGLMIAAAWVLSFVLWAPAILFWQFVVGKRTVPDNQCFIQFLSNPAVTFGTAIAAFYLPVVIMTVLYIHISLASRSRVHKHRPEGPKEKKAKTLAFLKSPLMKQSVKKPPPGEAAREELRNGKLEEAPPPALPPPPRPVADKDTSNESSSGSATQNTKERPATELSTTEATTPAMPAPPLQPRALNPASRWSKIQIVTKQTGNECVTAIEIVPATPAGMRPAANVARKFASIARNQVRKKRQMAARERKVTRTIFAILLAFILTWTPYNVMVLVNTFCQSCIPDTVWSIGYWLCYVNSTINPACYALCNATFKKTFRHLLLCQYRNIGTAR

A short description of assay [7]: inhibitors of Sendai virus-induced IRF3 signaling, primary screen, TLR/RLR signaling modifier project, cell-based, Sendai virus stimulus, luciferase, 10K MLSCN set (AID 602276;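 active = inhibition at or above 50% at 10 µM; inactive = inhibition below 50%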;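 also: firefly luciferase from ISG56 promoter only with Renilla not read in this screen; 0% = Sendai virus plus DMSO and 100% = medium plus DMSO without virus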). The conditions noted are these: HEK293 RL24 IRF3 luciferase reporter, at 10 µM, stronger effect = higher value. In general terms: A reporter such as luciferase makes a cellular process visible.
Assay [8] in a line: inhibitors of poly I:C-induced TLR3 signaling, primary screen, cell-based, poly I:C stimulus, luciferase, 10K MLSCN set (AID 602277;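 active = inhibition of the reporter signal at or above 50%; inactive = inhibition below 50%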). The conditions noted are these: HEK293-TLR3 RL24 IRF3 luciferase reporter, at 10 µM, stronger effect = higher value.

Voltage-gated potassium channel subunit beta-2 (Rattus norvegicus), sequence (P62483 whole entry, looked up): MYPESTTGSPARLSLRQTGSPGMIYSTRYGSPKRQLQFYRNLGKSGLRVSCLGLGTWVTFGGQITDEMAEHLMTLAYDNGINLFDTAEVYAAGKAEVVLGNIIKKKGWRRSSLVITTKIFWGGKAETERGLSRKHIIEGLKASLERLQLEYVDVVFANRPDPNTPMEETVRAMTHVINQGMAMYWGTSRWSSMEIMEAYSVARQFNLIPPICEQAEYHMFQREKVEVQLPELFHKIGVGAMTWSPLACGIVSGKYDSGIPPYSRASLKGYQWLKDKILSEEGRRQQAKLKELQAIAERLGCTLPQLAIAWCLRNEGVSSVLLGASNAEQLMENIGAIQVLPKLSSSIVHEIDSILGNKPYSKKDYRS

By inhibition is commonly meant the drop in the measured response relative to a control, in per cent. `Cc1ccc(S(=O)(=O)N2CCOCC2)cc1C(=O)OCC(=O)N1CCc2ccccc2C1`: in assay [1], the cell count worked out at 538. In addition, the inhibition in assay [1] was -12.2% (inactive); in assay [3], -184% (inactive); in assay [7] it was 4.57% (inactive); in assay [8], 6.74% (inactive). In addition, the inhibition of aggregation in assay [2] is 5.4% (inactive). Further, the nuclei count in assay [2] was 98.4%; in assay [3], 132%. Further, the results for the fluorescence slope in assay [4] and in assay [6] were -0.4 (inactive) and 0.00607 (inactive), respectively. The NADPH fluorescence slope in assay [5] was 5.8e-06 (inactive).

As for `Cc1ccc(C)c(SCC(=O)Nc2nnc(-c3ccccc3)o2)c1`, in assay [1], the cell count worked out at 395. The inhibition in assay [1] is -16.8% (inactive); in assay [3], -16.3% (inactive); in assay [7], 13.5% (inactive); in assay [8] it was 19.4% (inactive). The inhibition of aggregation in assay [2] was -12.6% (inactive). The nuclei count in assay [2] was determined as 99.9%; in assay [3], 124%. Moreover, the results for the fluorescence slope in assay [4] and in assay [6] were -0.586 (inactive) and 0.00772 (inactive), respectively. In addition, the NADPH fluorescence slope in assay [5] is -3.2e-05 (inactive).

For the compound `CC(C)c1ccc(S(=O)(=O)N2CCN(C(=O)c3cccc(F)c3)CC2)cc1`, the cell count in assay [1] worked out at 363. For the same compound, the inhibition in assay [1] is 4.2% (inactive); in assay [3] it was -70.8% (inactive); in assay [7] it was 14.9% (inactive); in assay [8] it was 17% (inactive). The inhibition of aggregation in assay [2] was 17% (inactive). Further, the nuclei count in assay [2] worked out at 100%; in assay [3], 118%. Moreover, the results for the fluorescence slope in assay [4] and in assay [6] were -0.525 (inactive) and 0.00667 (inactive), respectively. Besides, the NADPH fluorescence slope in assay [5] was 0.000166 (inactive).

Turning to `COc1ccccc1NC(=O)c1nnn(CC(=O)Nc2ccccc2)c1N`, the cell count in assay [1] amounted to 234. Also, the inhibition in assay [1] was -4.4% (inactive); in assay [3] it was -9.9% (inactive); in assay [7] it was 9.85% (inactive); in assay [8] it was 23.6% (inactive). Also, the inhibition of aggregation in assay [2] is -30.9% (inactive). The nuclei count in assay [2] was 95.9%; in assay [3], 103%. For the same compound, the fluorescence slope in assay [4] is -0.416 (inactive); in assay [6], 0.00673 (inactive). Moreover, the NADPH fluorescence slope in assay [5] was 5.5e-05 (inactive).

Consider `O=C(Nc1ccc(F)cc1)c1cccc2c1C(=O)N(Cc1ccccn1)C2`, for which the cell count in assay [1] was found to be 811. Further, the inhibition was 2.1% (inactive) in assay [1], -108% (inactive) in assay [3], 0.0917% (inactive) in assay [7] and -22.2% (inactive) in assay [8]. In assay [2], the inhibition of aggregation was 4.1% (inactive). Also, the nuclei count in assay [2] stood at 98.1%; in assay [3] it was 126%. In addition, the fluorescence slope in assay [4] is -0.576 (inactive); in assay [6], 0.00591 (inactive). The NADPH fluorescence slope in assay [5] is -3e-05 (inactive).

`C=CCSc1nnc(-c2ccccc2NC(C)=O)c(=O)[nH]1`: the cell count in assay [1] was 765. The inhibition in assay [1] is -33.6% (inactive); in assay [3], -60.3% (inactive); in assay [7] it was -0.29% (inactive); in assay [8], 9.66% (inactive). Besides, the inhibition of aggregation in assay [2] was 8% (inactive). The nuclei count came to 102% in assay [2] and 107% in assay [3]. The fluorescence slope in assay [4] is -0.468 (inactive); in assay [6] it was 0.00542 (inactive). Moreover, in assay [5], the NADPH fluorescence slope was -0.000277 (inactive).

Consider `O=C1CSC(c2cn(-c3ccccc3)nc2-c2cccs2)N1CC1CCCO1` (centres undefined), for which the cell count in assay [1] was found to be 453. The inhibition is -2.6% (inactive) in assay [1], -83.2% (inactive) in assay [3], 18.7% (inactive) in assay [7] and 26.5% (inactive) in assay [8]. The inhibition of aggregation in assay [2] was 10.2% (inactive). In addition, the nuclei count in assay [2] was found to be 101%; in assay [3], 117%. In addition, the fluorescence slope was -0.534 (inactive) in assay [4] and 0.00528 (inactive) in assay [6]. Further, in assay [5], the NADPH fluorescence slope was -3e-05 (inactive).

For the compound `CC(=O)N1C(=O)c2cccc3cccc(c23)C(=O)N1C(C)=O`, the cell count in assay [1] was 776. In addition, the inhibition is 4.6% (inactive) in assay [1], -62.5% (inactive) in assay [3], 18.6% (inactive) in assay [7] and 15.3% (inactive) in assay [8]. In addition, the inhibition of aggregation in assay [2] was -3.8% (inactive). For the same compound, the nuclei count in assay [2] is 93.6%; in assay [3] it was 120%. Besides, the fluorescence slope was -0.444 (inactive) in assay [4] and 0.00473 (inactive) in assay [6]. Also, the NADPH fluorescence slope in assay [5] was -2.9e-05 (inactive).

As to `Cc1ccc(-n2c(=O)[nH]c3c(C(N)=O)nc(CC(C)C)nc32)cc1`, the cell count in assay [1] is 297. Besides, the inhibition in assay [1] is 37.7% (active); in assay [3], 6.3% (inactive); in assay [7] it was -2.4% (inactive); in assay [8], 8.27% (inactive). Besides, the inhibition of aggregation in assay [2] was 9.5% (inactive). The nuclei count in assay [2] was determined as 92.3%; in assay [3], 98.1%. Also, the fluorescence slope in assay [4] was -0.536 (inactive); in assay [6], 0.00328 (inactive). For the same compound, the NADPH fluorescence slope in assay [5] is -0.000117 (inactive).

Consider `Nc1nc(SCCOc2ccccc2)n[nH]1`, for which, in assay [1], the cell count was 256. In addition, the inhibition in assay [1] was -3% (inactive); in assay [3], -41.8% (inactive); in assay [7] it was 4.33% (inactive); in assay [8], 3.33% (inactive). Besides, in assay [2], the inhibition of aggregation is 18.6% (inactive). Also, the nuclei count in assay [2] came out at 76.7%; in assay [3], 105%. Moreover, the fluorescence slope in assay [4] is -0.571 (inactive); in assay [6], 0.00618 (inactive). In assay [5], the NADPH fluorescence slope was -1.8e-05 (inactive).

For `CCc1ccccc1N=C1SCC(=O)N1C`, in assay [1], the cell count stood at 368. For the same compound, the inhibition in assay [1] is -8.5% (inactive); in assay [3], -50.2% (inactive); in assay [7], 6.15% (inactive); in assay [8], 13.2% (inactive). Also, the inhibition of aggregation in assay [2] was 19.1% (inactive). Besides, the nuclei count came out at 69.3% in assay [2] and 111% in assay [3]. The fluorescence slope in assay [4] was -0.412 (inactive); in assay [6], 0.00583 (inactive). For the same compound, in assay [5], the NADPH fluorescence slope was 7.8e-05 (inactive).

On to `CCc1ccc(NC(=O)c2cc(-c3ccco3)on2)cc1`, for which the cell count in assay [1] worked out at 382. Besides, the inhibition in assay [1] is -5.1% (inactive); in assay [3], 6.4% (inactive); in assay [7], -42.1% (inactive); in assay [8], -129% (inactive). Moreover, the inhibition of aggregation in assay [2] was 7.7% (inactive). Besides, the nuclei count in assay [2] was 99.2%; in assay [3] it was 93.1%. In addition, the figures for the fluorescence slope in assay [4] and in assay [6] were -0.44 (inactive) and 0.00523 (inactive), respectively. Moreover, the NADPH fluorescence slope in assay [5] is -4.3e-05 (inactive).

In the case of `Cc1ccc(C(=O)CSc2nnc(-c3cccnc3)n2N)cc1`, the cell count in assay [1] turned out to be 614. Moreover, the inhibition in assay [1] was -20.3% (inactive); in assay [3], 5.4% (inactive); in assay [7], -0.185% (inactive); in assay [8], 51.1% (active). The inhibition of aggregation in assay [2] was -15.4% (inactive). Moreover, the values for the nuclei count in assay [2] and in assay [3] were 89.2% and 95.7%, respectively. Also, the fluorescence slope in assay [4] was -0.534 (inactive); in assay [6] it was 0.00446 (inactive). Also, the NADPH fluorescence slope in assay [5] was -5.6e-05 (inactive).

`C=CCSc1nc2c(c(=O)[nH]c(=O)n2C)n1C(C)C`: the cell count in assay [1] amounted to 309. Further, the inhibition in assay [1] is -11.3% (inactive); in assay [3], 33% (inactive); in assay [7], 2.75% (inactive); in assay [8], 14.4% (inactive). In addition, in assay [2], the inhibition of aggregation is -2.8% (inactive). The nuclei count in assay [2] turned out to be 110%; in assay [3], 97.6%. The fluorescence slope is -0.579 (inactive) in assay [4] and 0.00565 (inactive) in assay [6]. In assay [5], the NADPH fluorescence slope is 8.7e-06 (inactive).
